Source: ChEMBL document CHEMBL1123969, “Cardiovascular effects of new water-soluble derivatives of forskolin” (J Med Chem, 1988)
≈ marks a conversion by molar mass, not a printed value. Calls of active or inactive are those of the source. The rule behind the calls is not given here.

Columns and labels:
Felis catus [1] = test: Effective dose for lowering of blood pressure in anesthetized cat when administered intravenously; NA=Not active; assay type: functional, organism-based
Method in brief: (§1)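 Cats of either sex, 3–4 kg, under ether induction and chloralose (70 mg/kg iv). Compounds in distilled water or propylene glycol were given iv via the femoral vein at 0.01–10 mg/kg. Fall in mean arterial pressure read 10 min post-dose. ED20 taken graphically from the log dose-response curve, with doses run in triplicate.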

Cavia porcellus [2] = species: Cavia porcellus; test: Positive inotropic activity was assessed in spontaneously beating guinea pig atria; NA=Not active; assay type: functional, organism-based
Method in brief: (§2)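 Guinea pig atria, spontaneously beating, in Ringer solution at 32 °C gassed with 95% O2/5% CO2. Isometric force recorded at 0.5–1 g initial tension after 30 min stabilization. Compounds in water or propylene glycol given cumulatively at 0.01–30 μg/mL, with 7 min contact per dose. EC50 for a 50% force increase taken graphically from the dose-response curve, in triplicate.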

Felis catus [3] = test: Effective dose for lowering blood pressure in anesthetized cat when administered intravenously; assay type: functional; details: iv; method in brief: as §1
Canis familiaris [4] = test: Dose required to produce 50 % increase in left ventricular dP/dt max in anesthetized dogs when administered intravenously; assay type: functional; details: Canis lupus familiaris, Heart left ventricle, iv
Method in brief: (§3)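 Male mongrel dogs (10–18 kg), anesthetized with pentobarbital sodium 35 mg/kg iv, then infused with pentobarbitone 3–5 mg/kg per h, intubated and breathing spontaneously. Compounds in distilled water, given iv via the femoral vein in 0.1 mL/kg. Four to six doses between 0.01 and 3 mg/kg, 10–30 min apart. Percent change in LV dP/dt max over the initial value; ED50 taken from the dose-response curve.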

Cavia porcellus [5] = species: Cavia porcellus; test: Positive inotropic activity in spontaneously beating guinea pig atria; assay type: functional, organism-based; method in brief: as §2
[6] = Acute toxicity in mice when administered intraperitoneally; assay type: organism-based; details: mouse, in vivo, ip
Method in brief: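 Mice (18-20 g), either sex; compound dissolved in distilled water or suspended in 0.5% (carboxymethyl)cellulose, injected ip at 10, 30, 100, 300 and 1000 mg/kg (1 mL/100 g body weight). Animals observed for 48 h. Approximate LD50 calculated by the Campbell and Richter method.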

Canis familiaris [7] = test: Percent increase of heart rate in anesthetized dogs at a dose of 0.1 mg/kg; assay type: functional, Canis lupus familiaris
Method in brief: (§4)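 Anesthesia was pentobarbital sodium 35 mg/kg iv, maintained with pentobarbitone 3–5 mg/kg per h. Male mongrel dogs, 10–18 kg, intubated for spontaneous breathing. Aqueous solutions were given iv via the femoral vein at 0.1 mL/kg, in escalating doses with 10–30 min between doses. Mean BP fall and percent heart-rate increase were recorded at each dose, with lead II ECG.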

Canis familiaris [8] = test: Percent increase of heart rate in anesthetized dogs at a dose of 0.3 mg/kg; assay type: functional, Canis lupus familiaris; method in brief: as §4
Canis familiaris [9] = test: Percent increase of heart rate in anesthetized dogs at a dose of 1 mg/kg; assay type: functional, Canis lupus familiaris; method in brief: as §4
Canis familiaris [10] = test: Fall in mean blood pressure in anesthetized dogs at a dose of 0.1 mg/kg; assay type: functional, Canis lupus familiaris; method in brief: as §4
Canis familiaris [11] = test: Fall in mean blood pressure in anesthetized dogs at a dose of 0.3 mg/kg; assay type: functional, Canis lupus familiaris; method in brief: as §4
Canis familiaris [12] = test: Fall in mean blood pressure in anesthetized dogs at a dose of 1 mg/kg; assay type: functional, Canis lupus familiaris; method in brief: as §4
Canis familiaris [13] = test: Percent increase of heart rate in anesthetized dogs at a dose of 0.03 mg/kg; assay type: functional, Canis lupus familiaris; method in brief: as §4
Canis familiaris [14] = species: Canis familiaris; test: (§5) Percent increase in LV dP/dt max; assay type: functional, Canis lupus familiaris; method in brief: as §3
Canis familiaris [15] = species: Canis familiaris; test: as §5; assay type: functional, Canis lupus familiaris; method in brief: as §3; remark: listed apart in the source
Canis familiaris [16] = species: Canis familiaris; test: as §5; assay type: functional, Canis lupus familiaris; method in brief: as §3; remark: listed apart in the source
Canis familiaris [17] = species: Canis familiaris; test: as §5; assay type: functional, Canis lupus familiaris; method in brief: as §3; remark: listed apart in the source

| SMILES | EC50 (Cavia porcellus [2]) | ED20 (Felis catus [1]) | ED20 (Felis catus [3]) [mg/kg] | EC50 (Cavia porcellus [5]) [µg/mL] | further results |
| --- | --- | --- | --- | --- | --- |
| C=C[C@@]1(C)CC(=O)[C@]2(O)C3(C)C(C(OC(=O)Cn4c(=O)c5c(ncn5COCCOC)n(C)c4=O)C(O)[C@@]2(C)O1)C(C)(C)CC[C@@H]3O (some centres not stated) | Not Active | inactive | – | – | – |
| C=C[C@@]1(C)CC(=O)[C@]2(O)C3(C)C(C(OC(=O)CCCN4CCOCC4)C(O)[C@@]2(C)O1)C(C)(C)CC[C@@H]3O.Cl (some centres not stated) | Not Active | – | 2 | – | – |
| C=C[C@@]1(C)CC(=O)[C@]2(O)C3(C)C(C(OC(=O)C(C)N4CCCCC4)C(O)[C@@]2(C)O1)C(C)(C)CC[C@@H]3O.Cl (some centres not stated) | Not Active | – | 1 | – | – |
| C=C[C@@]1(C)CC(=O)[C@]2(O)C3(C)C(C(OC(=O)CCN4CCCCC4)C(O)[C@@]2(C)O1)C(C)(C)CC[C@@H]3O.Cl (some centres not stated) | – | – | 1 | 0.5 | ED50 (Canis familiaris [4]): 0.3 mg/kg; LD50 [6]: 30 mg/kg |
| C=C[C@@]1(C)CC(=O)[C@]2(O)C3(C)C(C(OC(=O)CN4CCC(O)CC4)C(O)[C@@]2(C)O1)C(C)(C)CC[C@@H]3O.Cl (some centres not stated) | – | inactive | – | 3 | – |
| C=C[C@@]1(C)CC(=O)[C@]2(O)C3(C)C(C(O)C(OC(=O)CN(CC(=O)OC4C(O)C5C(C)(C)CC[C@H](O)C5(C)[C@@]5(O)C(=O)C[C@](C)(C=C)O[C@]45C)Cc4ccccc4)[C@@]2(C)O1)C(C)(C)CC[C@@H]3O (some centres not stated) | Not Active | inactive | – | – | – |
| C=C[C@@]1(C)CC(=O)[C@]2(O)C3(C)C(C(O)C(OC(=O)CN4CCOCC4)[C@@]2(C)O1)C(C)(C)CC[C@@H]3O.Cl (some centres not stated) | – | – | – | 0.35 | ED50 (Canis familiaris [4]): 0.035 mg/kg; LD50 [6]: 25 mg/kg |
| C=C[C@@]1(C)CC(=O)[C@]2(O)C3(C)C(C(OC(=O)C(C)N4CCN(C)CC4)C(O)[C@@]2(C)O1)C(C)(C)CC[C@@H]3O.Cl (some centres not stated) | Not Active | – | 3 | – | – |
| C=C[C@@]1(C)CC(=O)[C@]2(O)C3(C)C(C(OC(=O)CN4CCCCC4)C(O)[C@@]2(C)O1)C(C)(C)CC[C@@H]3O.Cl (some centres not stated) | – | – | 3 | 1.8 | Heart rate (Canis familiaris [7]): 8.8%; Heart rate (Canis familiaris [8]): 9.8%; Heart rate (Canis familiaris [9]): 13.8%; BP (Canis familiaris [10]): 8.8 mmHg; BP (Canis familiaris [11]): 30.2 mmHg; BP (Canis familiaris [12]): 72 mmHg; Heart rate (Canis familiaris [13]): 6.2%; ED50 (Canis familiaris [4]): 0.052 mg/kg; Activity (Canis familiaris [14]): 64%; Activity (Canis familiaris [15]): 94%; Activity (Canis familiaris [16]): 123%; LD50 [6]: 85 mg/kg; Activity (Canis familiaris [17]): 48% |
| C=C[C@@]1(C)CC(=O)[C@]2(O)[C@@]3(C)[C@@H](O)CCC(C)(C)[C@@H]3[C@H](O)[C@H](OC(C)=O)[C@@]2(C)O1 [COLFORSIN] | – | – | 0.038 | 0.02 (≈ 0.0487 µM) | ED50 (Canis familiaris [4]): 0.007 mg/kg; LD50 [6]: 92 mg/kg |
| C=C[C@@]1(C)CC(=O)[C@]2(O)C3(C)C(C(OC(=O)CCCN4CCN(C)CC4)C(O)[C@@]2(C)O1)C(C)(C)CC[C@@H]3O.Cl (some centres not stated) | – | – | 1 | 0.2 | ED50 (Canis familiaris [4]): 0.41 mg/kg; LD50 [6]: 65 mg/kg |
| C=C[C@@]1(C)CC(=O)[C@]2(O)C3(C)C(C(OC(=O)CN4CCOCC4)C(O)[C@@]2(C)O1)C(C)(C)CC[C@@H]3O.Cl (some centres not stated) | – | – | 3 | 0.5 | ED50 (Canis familiaris [4]): 0.11 mg/kg; LD50 [6]: 82.5 mg/kg |
| C=C[C@@]1(C)CC(=O)[C@]2(O)C3(C)C(C(OC(=O)CN4C(C)CCCC4C)C(O)[C@@]2(C)O1)C(C)(C)CC[C@@H]3O.Cl (some centres not stated) | Not Active | inactive | – | – | – |
| C=C[C@@]1(C)CC(=O)[C@]2(O)C3(C)C(C(OC(=O)CN4CCC(C)CC4)C(O)[C@@]2(C)O1)C(C)(C)CC[C@@H]3O.Cl (some centres not stated) | – | inactive | – | 2.6 | – |
| C=C[C@@]1(C)CC(=O)[C@]2(O)C3(C)C(C(O)C(OC(=O)C(C)N4CCOCC4)[C@@]2(C)O1)C(C)(C)CC[C@@H]3O.Cl (some centres not stated) | – | – | 2 | 0.27 | ED50 (Canis familiaris [4]): 0.04 mg/kg; LD50 [6]: 30 mg/kg |
| C=C[C@@]1(C)CC(=O)[C@]2(O)C3(C)C(C(O)C(OC(=O)CNC(=O)OC(C)(C)C)[C@@]2(C)O1)C(C)(C)CC[C@@H]3O (some centres not stated) | – | inactive | – | 9.2 (≈ 17.5 µM) | – |
| C=C[C@@]1(C)CC(=O)[C@]2(O)C3(C)C(C(OC(=O)CCN4CCOCC4)C(O)[C@@]2(C)O1)C(C)(C)CC[C@@H]3O.Cl (some centres not stated) | Not Active | inactive | – | – | – |
| C=C[C@@]1(C)CC(=O)[C@]2(O)C3(C)C(C(OC(=O)CN(C)C4CCCCC4)C(O)[C@@]2(C)O1)C(C)(C)CC[C@@H]3O.ClC(Cl)Cl (some centres not stated) | Not Active | – | 3.5 | – | – |

More lines, main results first:

| EC50 (Cavia porcellus [2]) | SMILES | ED20 (Felis catus [1]) | ED20 (Felis catus [3]) [mg/kg] | EC50 (Cavia porcellus [5]) [µg/mL] | further results |
| --- | --- | --- | --- | --- | --- |
| Not Active | C=C[C@@]1(C)CC(=O)[C@]2(O)C3(C)C(C(O)C(OC(=O)CN4C(C)CCCC4C)[C@@]2(C)O1)C(C)(C)CC[C@@H]3O.Cl (some centres not stated) | inactive | – | – | – |
| Not Active | C=C[C@@]1(C)CC(=O)[C@]2(O)C3(C)C(C(O)C(OC(=O)C(C)Nc4ccccc4)[C@@]2(C)O1)C(C)(C)CC[C@@H]3O (some centres not stated) | – | 3 | – | – |
| Not Active | C=C[C@@]1(C)CC(=O)[C@]2(O)C3(C)C(C(O)C(OC(=O)C(C)N4CCN(C)CC4)[C@@]2(C)O1)C(C)(C)CC[C@@H]3O.Cl (some centres not stated) | – | 10 | – | – |
| Not Active | C=C[C@@]1(C)CC(=O)[C@]2(O)C3(C)C(C(O)C(OC(=O)CCCN4CCN(C)CC4)[C@@]2(C)O1)C(C)(C)CC[C@@H]3O.Cl (some centres not stated) | – | 0.8 | – | – |
| Not Active | C=C[C@@]1(C)CC(=O)[C@]2(O)C3(C)C(C(O)C(OC(=O)CN4CCC(NC(=O)c5ccccc5)CC4)[C@@]2(C)O1)C(C)(C)CC[C@@H]3O (some centres not stated) | – | 3 | – | – |
| Not Active | C=C[C@@]1(C)CC(=O)[C@]2(O)C3(C)C(C(OC(=O)C(C)Nc4ccccc4)C(O)[C@@]2(C)O1)C(C)(C)CC[C@@H]3O.Cl (some centres not stated) | – | 6.2 | – | – |
| Not Active | C=C[C@@]1(C)CC(=O)[C@]2(O)C3(C)C(C(O)C(OC(=O)CN4CCC(O)(c5ccccc5)CC4)[C@@]2(C)O1)C(C)(C)CC[C@@H]3O.Cl (some centres not stated) | inactive | – | – | – |
| Not Active | C=C[C@@]1(C)CC(=O)[C@]2(O)C3(C)C(C(O)C(OC(=O)CN(C)C4CCCCC4)[C@@]2(C)O1)C(C)(C)CC[C@@H]3O (some centres not stated) | – | 10 | – | – |
| Not Active | C=C[C@@]1(C)CC(=O)[C@]2(O)C3(C)C(C(O)C(OC(=O)Cn4cnc5ccccc54)[C@@]2(C)O1)C(C)(C)CC[C@@H]3O (some centres not stated) | – | 10 | – | – |
| Not Active | C=C[C@@]1(C)CC(=O)[C@]2(O)C3(C)C(C(OC(=O)CN(CC)CC)C(O)[C@@]2(C)O1)C(C)(C)CC[C@@H]3O.Cl (some centres not stated) | inactive | – | – | – |
| Not Active | C=C[C@@]1(C)CC(=O)[C@]2(O)C3(C)C(C(O)C(OC(=O)CCCn4cnc5c4c(=O)n(C)c(=O)n5C)[C@@]2(C)O1)C(C)(C)CC[C@@H]3O (some centres not stated) | – | 3 | – | – |
